TDP2 inh – blocks human TDP2 phosphodiesterase activity. recombinant TDP2, T5PNP hydrolysis, p-nitrophenol absorbance 415 nm. inhibition, % at 12.8 µM. AID 720702. 370,000 tested, 0.34% active;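 active = inhibition above the mean of all tested compounds plus 3 SD, set per campaign, cut at about 25% in these data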;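 note: 0% = DMSO with enzyme and 100% = buffer with substrate but no TDP2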
Target sequence (O95551 whole entry, looked up): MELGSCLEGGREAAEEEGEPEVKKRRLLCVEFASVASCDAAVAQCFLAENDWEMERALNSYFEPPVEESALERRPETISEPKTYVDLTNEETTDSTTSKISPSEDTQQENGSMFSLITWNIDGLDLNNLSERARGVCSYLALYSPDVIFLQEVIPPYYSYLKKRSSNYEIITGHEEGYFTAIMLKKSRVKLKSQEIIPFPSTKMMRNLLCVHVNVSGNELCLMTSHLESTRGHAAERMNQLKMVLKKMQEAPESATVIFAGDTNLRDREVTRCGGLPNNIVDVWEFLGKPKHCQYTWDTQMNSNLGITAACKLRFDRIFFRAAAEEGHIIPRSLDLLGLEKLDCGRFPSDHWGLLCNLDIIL
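Assay system: recombinant human TDP2 / Reagent: T5PNP substrate at 5 mM, a TopII-DNA adduct mimic / Measured by: epi absorbance from released p-nitrophenol / Evaluation: % inhibition relative to enzyme-containing and enzyme-free wells / Control set: enzyme-free and DMSO wells / Replicates: each compound tested once, singlicate / Schedule: enzyme reaction with compound for 2 h at 37 °C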
LEDGF integ inh – blocks HIV-1 LEDGF/p75-dependent DNA integration | TR-FRET IN-LEDGF/p75 DNA integration, Eu/Cy5 | inhibition, % at 3.7 µM | 370,000 tested, 0.64% active;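 active = inhibition above the screen-wide mean plus 3 SD, cut at about 13% in these data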;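 note: signal is the Cy5 over europium emission ratio at 671 and 618 nm; 0% = plate median of compound wells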
MBD2 inh – inhibitors of human MBD2 binding to methylated oligonucleotide | TR-FRET | inhibition, % at 4.4 µM | 370,000 tested, 0.31% active; in the data active = inhibition above about 13%
UHRF1 MBD2 ctr – blocks human UHRF1 binding to methylated DNA | Q96T88 | UHRF1 binding to methylated oligo, TR-FRET | inhibition, % at 4.4 µM | 370,000 tested, 0.75% active | AID 687016;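 note: UHRF1 SRA domain binding a hemimethylated CpG hairpin DNA probe; 0% = median of test compound wells and 100% = reference inhibitor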
UHRF1 ctr MBD2 – inhibits human UHRF1 binding to methylated oligonucleotide, MBD2 counter-screen; shares compounds with MBD2 inh; TR-FRET; inhibition, % at 4.4 µM; 1,000 tested, 25% active;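 note: UHRF1 SRA domain binding a labeled hemimethylated CpG hairpin DNA; 0% = vehicle only and 100% = reference inhibitor with vehicle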
MBD2 DBD conf – confirmation of human MBD2-DBD methylated oligonucleotide binding inhibitors. TR-FRET MBD2-DBD binding to methylated oligonucleotide. shares compounds with MBD2 inh. 1,000 tested, 26% active. inhibition, % at 4.4 µM; in the data active = inhibition above about 14%
Starred values were filed as active, the others as inactive; x = not tested or not shown. Only some compounds are listed: those with a hit (about 1.6% of all), similar ones and a draw of the others. Cut-off read from the data, not from the text of the source, unless noted: active = inhibition above about 21%; inactive = the rest.

SMILES | TDP2 inh | LEDGF integ inh | MBD2 inh | UHRF1 MBD2 ctr | UHRF1 ctr MBD2 | MBD2 DBD conf
NS(=O)(=O)c1ccc(CCNC(=O)CCS(=O)(=O)c2ccc(Br)cc2)cc1 | 7.6 | -0.3 | 17.3* | 29.3* | 43.6* | 29.7*
OC1CCN(Cc2nc(Cc3ccccc3Cl)no2)CC1 | 3.3 | -0.5 | 5.9 | 10.7 | x | x
Cc1sc(NC(=O)C2=COCCO2)nc1-c1ccc(F)cc1 | -2.4 | -6.7 | 4.4 | 4.9 | x | x
Cc1ccc(C(=O)c2ccccc2C(=O)O)s1 | 3.9 | -2.9 | 15.8* | 25.9* | 41.2* | 13.7*
CCCc1nnc(NC(=O)CCC(=O)N2CCN(c3ccccn3)CC2)s1 | -7.7 | -0.2 | 14.2* | 18.9 | 7.9 | 3.6
O=[N+]([O-])c1ccc(SCc2ccncc2)nc1 | -3.6 | -5.4 | -0.8 | 0.0 | x | x
O=C(CSc1nnc(-c2cccnc2)o1)Nc1ccccc1F | 4.6 | -1.6 | 2.9 | 1.3 | x | x
COc1ccc(S(=O)(=O)N2CCN(C(=O)C3COc4ccccc4O3)CC2)cc1 (stereo not given) | -4.7 | -4.3 | 25.7* | 29.3* | 74.7* | 70.2*
COc1ccc(/C=C/C(=O)OCC(=O)Nc2cc(S(=O)(=O)N(C)C)ccc2Cl)cc1 | 4.9 | 4.3 | 0.0 | -0.9 | x | x
C=CC[C@H]1CC(C)=C[C@H](CC=C)N1C(=O)c1cc(COc2ccccc2SC)on1 | -16.2 | 9.1 | -2.6 | 0.6 | x | x
COc1ccc(C(=O)OCC(=O)c2ccc3c(c2)NC(=O)CO3)cc1[N+](=O)[O-] | -2.9 | 3.9 | 0.0 | 0.8 | x | x
COC(=O)c1oc2c(c1C)C(=O)CCC2 | -0.3 | -5.6 | 1.5 | 3.1 | x | x
COc1cc2sc3cc(NCC[C@@H]4CCCN4C)ccc3c(=O)c2cc1OC | 1.8 | -0.4 | 17.6* | -0.3 | 10.0 | 22.4*
c1ccc(Nc2ccnc(Nc3ccccc3)n2)cc1 | -18.6 | -3.6 | -2.4 | -0.1 | x | x
CCN(CC)S(=O)(=O)c1ccc(C(=O)NCc2nnc(SCC(=O)OC)n2C)cc1 | 8.7 | -0.5 | 20.6* | -0.2 | 2.6 | 3.9
COc1cc(NC(=O)c2ccc(OC)c([N+](=O)[O-])c2)ccc1NC(=O)c1ccco1 | 9.2 | 0.7 | 18.4* | -2.9 | 8.1 | 1.9
COc1ccc(OC)c(N2CC(O)(c3ccccc3)[N+]3=C2SCCC3)c1 (stereo not given) | -4.4 | 0.2 | 0.6 | 1.1 | x | x
Cc1ccc(CN(C)C(=O)c2cccc(S(=O)(=O)N3CCc4ccccc43)c2)cc1 | 2.3 | -3.0 | 14.7* | 0.2 | 6.0 | 1.3
NCc1cc2c3c(c1)CCCN3CCC2 | 8.5 | 1.4 | 18.3* | 16.0 | 17.1 | 15.3*
O=C(NNC(=O)c1cccc2ccccc12)c1ccc(Cl)c(Cl)c1 | -3.2 | 0.0 | 66.4* | -2.5 | 1.7 | 0.2
O=[N+]([O-])c1ccc(O)c(C=Nc2cccc3ccccc23)c1 | -9.2 | -2.1 | -7.1 | -4.8 | x | x
Cc1cc(NC(=NC2CC2)c2ccccc2F)n(-c2ccccc2)n1 | -1.9 | -2.9 | 14.6* | 21.1* | 8.7 | 3.0
COc1ccc(CNC(=O)CCS(=O)(=O)c2ccc3c(c2)oc(=O)n3C)cc1 | -13.6 | -0.9 | 39.2* | 1.5 | 5.4 | 3.5
COc1ccc(Cc2c[nH]c(=O)[nH]c2=O)cc1 | -6.1 | 6.2 | 16.1* | 23.6* | 2.2 | 5.0
CC(C)C[C@@H](CN1CCC[C@H]1CN1C(=O)C(=O)NC[C@@H]1Cc1ccc(O)cc1)N1C[C@H](Cc2ccccc2)N(CC2CCCCC2)C(=O)C1=O | -5.2 | 8.5 | 17.1* | 25.4* | 7.5 | 2.5
SMILES | TDP2 inh | LEDGF integ inh | MBD2 inh | UHRF1 MBD2 ctr | UHRF1 ctr MBD2 | MBD2 DBD conf
Cc1ccc(OCC(=O)NCCO)cc1C | 0.4 | 2.3 | -1.1 | 0.7 | x | x
Cc1cccc(Cn2cc(SCC(=O)Nc3nccs3)c3ccccc32)c1 | 1.5 | 1.6 | 30.1* | 1.2 | 5.5 | 0.9
CC(C(=O)O)n1cc(C#N)c(=O)[nH]c1=O (stereo not given) | 2.8 | -0.8 | -3.2 | -1.3 | x | x
O=C1CCCN1CC(O)CS(=O)(=O)Cc1ccc(Cl)c(Cl)c1 (stereo not given) | -16.7 | -1.3 | 15.7* | 4.1 | 6.8 | 3.4
C=CCc1cc(/C=N/n2cnnc2)cc(OCC)c1O | 4.7 | 0.0 | -1.6 | 0.9 | x | x
CNC(C)C(=O)NC(C(=O)N1CCCC1C(=O)NNc1ccccc1)C(C)C (stereo not given) | 9.2 | 11.4 | 45.5* | 56.1* | 8.5 | 2.1
CC(C)NC(=O)C1(C)CCCN1Cc1ccccc1C#N (stereo not given) | -12.4 | 3.9 | -0.8 | 4.5 | x | x
NC(=O)c1ccc(NC(=O)COC(=O)/C=C/c2ccc(Br)o2)cc1 | -0.6 | 21.7* | 27.0* | 53.0* | 33.9* | 22.2*
Nc1cc(Nc2ccccc2)ccn1 | 5.6 | -4.0 | 44.4* | -0.6 | 7.2 | 1.7
Cc1ccc(S(=O)(=O)NC(N)=NCCc2ccc(Cl)cc2)cc1C | 7.1 | 4.3 | -0.3 | -1.7 | x | x
Clc1ccc(-c2ccc(-c3nn4c(-c5ccco5)nnc4s3)o2)cc1 | 8.3 | 6.4 | -1.6 | -1.6 | x | x
O=C1c2ccccc2C(=O)c2c1cccc2-n1nnc2ccccc21 | 0.3 | 0.4 | -2.1 | 0.5 | x | x
CCCCCNC(=O)c1[nH]c(C(F)(F)F)nc1-c1ccccc1 | 3.0 | -7.2 | -0.2 | -1.3 | x | x
COC(=O)C1C(c2ccccc2)C=CC(c2ccccc2)C1C(=O)O (stereo not given) | 4.5 | 1.3 | 43.8* | 2.0 | 8.0 | 2.8
CSC(=NS(=O)(=O)c1ccc(C)cc1)SC | -16.2 | -1.4 | 1.3 | 3.2 | x | x
COc1ccc(Cl)cc1NC(=S)N1CCC(c2ccc(C)cc2)C1 (stereo not given) | 3.9 | -2.4 | 22.8* | -2.4 | 2.8 | 0.7
C=CC[C@@H](CC(=O)N(CCO)Cc1ccccc1)C(=O)N[C@@H](C)COC(=O)[C@@H](CC=C)CC(=O)OC(C)(C)C | -5.7 | 7.9 | 17.1* | 27.4* | 9.4 | 4.7
COc1cc(C(O)c2nc(-c3ccccc3)cs2)ccc1F (stereo not given) | 9.3 | 3.1 | 13.9* | -2.3 | 1.4 | 3.5
CCOc1ccc(S(=O)(=O)Nc2ccc(C(=O)NCC(C)(C)N3CCOCC3)cc2)cc1 | 1.5 | 2.4 | -2.6 | -3.5 | x | x
CNC(=O)c1c(NC(=O)c2ccc(S(=O)(=O)N3CCCCC3)cc2)sc2c1CCN(C(C)C)C2 | -6.7 | -3.9 | 16.5* | 16.0 | 16.9 | 8.7
CCCn1c(=N)c(C(=O)NCC2CCCO2)cc2c(=O)n3cccc(C)c3nc21 (stereo not given) | 1.5 | 0.4 | -11.7 | -4.2 | x | x
CC(C)c1cccc(C(C)C)c1NC(=O)CNCc1ccccc1F | 5.3 | 0.6 | 3.0 | -1.8 | x | x
